Results on one molecule are retold here after publication PMC8887543 (Nucleic Acids Research, 2022).

For assay [1], the system named is G4-DNA (c-MYC promoter, telomeric) versus other nucleic acids. Nature of the assay: Selectivity screening by induced fluorescence with 20 nucleic acids. Type of assay: binding. To be noted: 5 μM ligand, 18 μM nucleic acid, Tris–HCl pH 7.4, 60 mM KCl. Put shortly: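 For induced-fluorescence selectivity, the test compound (5 μM) was mixed with each nucleic acid (18 μM) in 10 mM Tris–HCl (pH 7.4) with 60 mM KCl. Emission was recorded on a fluorescence spectrometer against compound alone without DNA. Samples were also viewed under 302 nm UV illumination.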

The subject of assay [2] is MCF-7 cells. The assay is described as follows: BRACO19 displacement in stained cells, confocal imaging. The conditions noted are these: ligand 5 μM, BRACO19 0–15 μM. Type of assay: cell-based, human. A digest of the protocol: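 MCF-7 cells were stained with the test compound (5 μM) plus increasing BRACO19 (0–15 μM) for displacement. Images were taken by laser-scanning confocal microscopy with 488 nm excitation. A parallel solution assay followed fluorescence of the compound (5 μM) bound to nucleic acid under the same BRACO19 range.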

The subject of assay [3] is dT21 (DNA, single strand) TTTTTTTTTTTTTTTTTTTTT
Nature of the assay: fluorescence light-up. The conditions noted are these: 60 mM KCl; 10 mM Tris-HCl, pH 7.4.

As for `CN1C(=Cc2cc[n+](C)c3ccccc23)Sc2ccccc21` [TO, thiazole orange], the “Selectivity toward G4-DNA structures by induced fluorescence” value in assay [1] was “non-selective”. In assay [2], the “Fluorescence change in stained cells after BRACO19 treatment” value was “not obvious”. For the same molecule, the binding entry in assay [3] is “weak”.
